Measured values taken from the M2OR odorant receptor database.

Assays:
Settings in all cases: stereoisomer not certain
O10Q1 Q10R E12D = test system: O10Q1 Q10R E12D
Method in brief: (§1)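 Each receptor–molecule pair is labelled responsive or non-responsive (inactive) according to whether the original authors judged the measured signal statistically different from baseline. The data were taken from the main text and supplementary material of published papers and checked for typos and inconsistencies. Assay methods differed by source, with transient luciferase assays in mammalian cell lines being common.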

O10R2 I170L = test system: O10R2 I170L
Chain of O10R2 I170L (as listed by the source, stated change not applied): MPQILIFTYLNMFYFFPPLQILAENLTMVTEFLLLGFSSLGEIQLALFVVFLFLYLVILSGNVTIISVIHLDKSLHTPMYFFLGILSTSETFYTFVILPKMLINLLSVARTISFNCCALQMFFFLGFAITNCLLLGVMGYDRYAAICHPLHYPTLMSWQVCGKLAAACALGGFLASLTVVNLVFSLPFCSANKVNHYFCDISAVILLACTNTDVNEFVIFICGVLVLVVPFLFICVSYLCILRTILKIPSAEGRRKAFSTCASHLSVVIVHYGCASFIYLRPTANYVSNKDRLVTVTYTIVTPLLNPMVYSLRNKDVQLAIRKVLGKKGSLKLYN
Method in brief: as §1

O10T2 I137M = test system: O10T2 I137M
Chain of O10T2 I137M (as listed by the source, stated change not applied): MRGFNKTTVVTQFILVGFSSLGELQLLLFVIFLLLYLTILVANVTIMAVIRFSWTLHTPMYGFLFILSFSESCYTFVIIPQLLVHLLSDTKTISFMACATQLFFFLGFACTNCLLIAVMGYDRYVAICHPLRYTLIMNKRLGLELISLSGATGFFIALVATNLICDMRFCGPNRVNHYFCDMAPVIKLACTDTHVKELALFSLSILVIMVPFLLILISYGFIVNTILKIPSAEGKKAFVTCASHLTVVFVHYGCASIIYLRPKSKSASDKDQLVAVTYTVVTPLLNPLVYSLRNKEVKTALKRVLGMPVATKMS
Method in brief: as §1

O10V1 Q123R = test system: O10V1 Q123R
Chain of O10V1 Q123R (as listed by the source, stated change not applied): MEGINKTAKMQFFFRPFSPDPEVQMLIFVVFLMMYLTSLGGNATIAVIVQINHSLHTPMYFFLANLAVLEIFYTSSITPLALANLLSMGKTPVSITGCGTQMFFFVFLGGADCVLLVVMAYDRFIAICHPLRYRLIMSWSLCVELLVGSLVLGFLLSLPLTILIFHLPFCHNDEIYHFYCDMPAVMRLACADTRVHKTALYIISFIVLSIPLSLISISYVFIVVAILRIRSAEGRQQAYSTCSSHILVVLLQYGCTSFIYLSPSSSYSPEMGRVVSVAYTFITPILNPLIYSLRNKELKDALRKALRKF
Method in brief: as §1

O10X1 N4T R181S = test system: O10X1 N4T R181S
Method in brief: as §1

O11G2 F3I I99N V116I = test system: O11G2 F3I I99N V116I
Method in brief: as §1

O11H1 M240V = test system: O11H1 M240V
Chain of O11H1 M240V (as listed by the source, stated change not applied): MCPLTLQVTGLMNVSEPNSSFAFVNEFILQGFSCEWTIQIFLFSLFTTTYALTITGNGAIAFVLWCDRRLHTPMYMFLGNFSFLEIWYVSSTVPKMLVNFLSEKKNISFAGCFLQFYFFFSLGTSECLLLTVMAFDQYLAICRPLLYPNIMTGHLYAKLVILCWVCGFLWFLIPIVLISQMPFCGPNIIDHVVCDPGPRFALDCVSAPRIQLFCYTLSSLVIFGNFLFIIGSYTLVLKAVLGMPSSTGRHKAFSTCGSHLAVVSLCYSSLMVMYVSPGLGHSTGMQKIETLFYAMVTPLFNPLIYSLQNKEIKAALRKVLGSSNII
Method in brief: as §1

O11H6 I107T = test system: O11H6 I107T
Chain of O11H6 I107T (as listed by the source, stated change not applied): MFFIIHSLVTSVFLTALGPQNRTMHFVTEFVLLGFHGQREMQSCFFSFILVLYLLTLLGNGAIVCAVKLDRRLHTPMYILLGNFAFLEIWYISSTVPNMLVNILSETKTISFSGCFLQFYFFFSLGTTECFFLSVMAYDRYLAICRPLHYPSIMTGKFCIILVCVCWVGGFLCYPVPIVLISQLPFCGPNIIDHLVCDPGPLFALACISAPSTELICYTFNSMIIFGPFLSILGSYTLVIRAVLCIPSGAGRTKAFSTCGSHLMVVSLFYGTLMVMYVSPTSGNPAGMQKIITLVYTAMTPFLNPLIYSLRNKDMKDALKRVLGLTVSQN
Method in brief: as §1

O11HC C156Y V240M = test system: O11HC C156Y V240M
Method in brief: as §1

O12D2 S104F = test system: O12D2 S104F
Chain of O12D2 S104F (as listed by the source, stated change not applied): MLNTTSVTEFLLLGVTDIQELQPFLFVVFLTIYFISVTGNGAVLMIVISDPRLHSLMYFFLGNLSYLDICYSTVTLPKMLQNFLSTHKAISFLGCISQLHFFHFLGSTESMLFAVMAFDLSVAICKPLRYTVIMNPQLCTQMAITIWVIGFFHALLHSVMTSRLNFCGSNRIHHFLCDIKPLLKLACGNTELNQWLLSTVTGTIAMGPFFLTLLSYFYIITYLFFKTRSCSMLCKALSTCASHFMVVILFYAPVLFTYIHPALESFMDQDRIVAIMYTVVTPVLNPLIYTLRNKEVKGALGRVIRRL
Method in brief: as §1

O13C2 H6Q = test system: O13C2 H6Q
Chain of O13C2 H6Q (as listed by the source): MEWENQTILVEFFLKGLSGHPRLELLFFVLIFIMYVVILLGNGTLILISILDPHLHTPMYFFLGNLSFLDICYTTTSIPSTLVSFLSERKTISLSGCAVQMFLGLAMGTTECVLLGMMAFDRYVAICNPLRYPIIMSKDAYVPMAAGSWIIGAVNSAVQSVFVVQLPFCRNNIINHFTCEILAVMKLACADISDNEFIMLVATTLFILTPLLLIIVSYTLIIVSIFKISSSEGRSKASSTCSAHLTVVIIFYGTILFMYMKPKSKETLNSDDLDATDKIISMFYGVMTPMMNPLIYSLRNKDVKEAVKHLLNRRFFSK
Method in brief: as §1

O13C8 A19D = test system: O13C8 A19D
Chain of O13C8 A19D (as listed by the source, stated change not applied): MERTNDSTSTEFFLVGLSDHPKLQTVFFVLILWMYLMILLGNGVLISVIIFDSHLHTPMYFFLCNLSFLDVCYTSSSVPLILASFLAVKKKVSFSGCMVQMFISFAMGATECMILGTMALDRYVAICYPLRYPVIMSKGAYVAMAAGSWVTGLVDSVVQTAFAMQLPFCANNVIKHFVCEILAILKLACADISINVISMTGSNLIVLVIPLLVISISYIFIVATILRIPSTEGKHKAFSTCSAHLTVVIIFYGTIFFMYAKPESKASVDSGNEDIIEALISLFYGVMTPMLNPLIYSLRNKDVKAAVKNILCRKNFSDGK
Method in brief: as §1

O13C9 H17L V19G L23H = test system: O13C9 H17L V19G L23H
Method in brief: as §1

O13C9 Q6H = test system: O13C9 Q6H
Chain of O13C9 Q6H (as listed by the source): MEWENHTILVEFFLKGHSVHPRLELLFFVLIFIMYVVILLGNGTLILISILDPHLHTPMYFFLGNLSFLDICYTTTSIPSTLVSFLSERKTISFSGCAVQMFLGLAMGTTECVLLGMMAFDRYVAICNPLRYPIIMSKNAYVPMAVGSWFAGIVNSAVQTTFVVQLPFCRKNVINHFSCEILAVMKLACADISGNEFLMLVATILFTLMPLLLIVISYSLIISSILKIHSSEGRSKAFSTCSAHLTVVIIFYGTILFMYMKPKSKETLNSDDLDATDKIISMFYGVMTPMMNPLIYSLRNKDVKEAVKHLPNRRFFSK
Method in brief: as §1

O13F1 F18S T254M = test system: O13F1 F18S T254M
Method in brief: as §1

O13F1 F18S = test system: O13F1 F18S
Chain of O13F1 F18S (as listed by the source, stated change not applied): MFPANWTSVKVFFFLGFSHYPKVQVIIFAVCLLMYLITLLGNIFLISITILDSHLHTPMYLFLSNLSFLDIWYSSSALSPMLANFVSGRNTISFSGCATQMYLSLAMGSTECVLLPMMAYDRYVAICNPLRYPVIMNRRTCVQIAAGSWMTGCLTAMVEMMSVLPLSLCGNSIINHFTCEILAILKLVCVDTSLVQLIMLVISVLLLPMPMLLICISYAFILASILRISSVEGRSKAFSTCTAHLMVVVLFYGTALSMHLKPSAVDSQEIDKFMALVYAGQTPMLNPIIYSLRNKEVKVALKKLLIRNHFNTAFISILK
Method in brief: as §1

O13G1 K46I M146L = test system: O13G1 K46I M146L
Method in brief: as §1

O13G1 = test system: O13G1
Chain of O13G1 (as listed by the source): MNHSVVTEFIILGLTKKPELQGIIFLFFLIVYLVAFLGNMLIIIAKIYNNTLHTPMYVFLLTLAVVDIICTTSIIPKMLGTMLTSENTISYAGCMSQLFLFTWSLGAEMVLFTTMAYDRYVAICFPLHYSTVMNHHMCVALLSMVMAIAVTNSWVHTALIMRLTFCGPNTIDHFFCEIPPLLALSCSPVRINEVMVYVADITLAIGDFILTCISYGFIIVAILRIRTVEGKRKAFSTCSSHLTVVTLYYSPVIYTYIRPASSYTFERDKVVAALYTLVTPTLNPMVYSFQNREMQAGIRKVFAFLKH
Method in brief: as §1

O13H1 Y266S = test system: O13H1 Y266S
Chain of O13H1 Y266S (as listed by the source, stated change not applied): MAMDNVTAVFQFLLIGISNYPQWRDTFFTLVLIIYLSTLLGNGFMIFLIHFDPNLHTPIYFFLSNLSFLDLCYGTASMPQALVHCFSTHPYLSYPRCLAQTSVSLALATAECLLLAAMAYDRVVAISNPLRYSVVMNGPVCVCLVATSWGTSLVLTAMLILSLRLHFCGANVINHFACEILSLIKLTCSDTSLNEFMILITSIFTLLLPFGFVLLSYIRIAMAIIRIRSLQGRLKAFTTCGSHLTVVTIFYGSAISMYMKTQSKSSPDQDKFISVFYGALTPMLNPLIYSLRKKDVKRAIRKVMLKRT
Method in brief: as §1

O13J1 = test system: O13J1
Chain of O13J1 (as listed by the source): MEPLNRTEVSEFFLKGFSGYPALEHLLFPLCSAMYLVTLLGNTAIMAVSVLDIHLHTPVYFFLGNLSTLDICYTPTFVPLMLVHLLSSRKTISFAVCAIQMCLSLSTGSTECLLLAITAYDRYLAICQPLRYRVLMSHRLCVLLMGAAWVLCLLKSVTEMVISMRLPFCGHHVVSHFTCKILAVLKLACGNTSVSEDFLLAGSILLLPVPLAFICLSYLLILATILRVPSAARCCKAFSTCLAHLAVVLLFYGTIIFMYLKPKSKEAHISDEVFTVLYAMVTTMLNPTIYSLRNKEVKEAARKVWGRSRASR
Method in brief: as §1

Measured: odorant receptor agonist call;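 note: active if original authors judged signal statistically different from baseline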

C=CCOC(=O)Cc1ccccc1
inactive: all assays above
